# According to ChEMBL document CHEMBL1124645, “Minimum-structure enkephalin analogues incorporating L-tyrosine, D(or L)-phenylalanine, and a diamine spacer” (J Med Chem, 1989):
# Assays:
# Cavia porcellus [1] = species on record: Cavia porcellus; assay: Ability to display a naloxone-reversible inhibition of electrically induced contractions in GPI in the presence of 1.0 uM bestatin at concentration 10 e-6 M; format: functional
# Cavia porcellus [2] = species on record: Cavia porcellus; assay: Inhibitory activity in guinea pig ileum tissue in the absence and presence of 10 nM naloxone; format: functional
# Cavia porcellus [3] = species on record: Cavia porcellus; assay: Percentage inhibition of compound against morphine at 10 e-7 M in guinea pig ileum tissue; format: functional
# Procedure, shortened: (§1)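 Hartley male guinea pigs (400–450 g); 3–4-cm segments of terminal ileum in a 3.5-mL Krebs bath at 37 ± 0.5 °C, gassed with 95% O2-5% CO2. […] Each was tested at least twice per preparation. Results are the average of at least three ilea from different animals.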
# Cavia porcellus [4] = species on record: Cavia porcellus; assay: Ability to display a naloxone-reversible inhibition of electrically induced contractions in GPI by Morphine at 0.1 uM; format: functional; procedure, shortened: as §1
# Cavia porcellus [5] = species on record: Cavia porcellus; assay: Ability to display a naloxone-reversible inhibition of electrically induced contractions in GPI by Morphine at 0.5 uM; format: functional
# Cavia porcellus [6] = species on record: Cavia porcellus; assay: Ability to display a naloxone-reversible inhibition of electrically induced contractions in GPI in the presence of 1 uM bestatin at concentration 2 uM
Structure (SMILES),Inhibition (Cavia porcellus [1]),Ke (Cavia porcellus [2]),inhibition at 0.1 µM (Cavia porcellus [3]),Relative potency (Cavia porcellus [4]),Inhibition (Cavia porcellus [4]),Inhibition (Cavia porcellus [5]),Inhibition (Cavia porcellus [6])
CC(=O)N[C@H](Cc1ccccc1)C(=O)NCC(C)(C)NC(=O)C(N)Cc1ccc(O)cc1 (some centres not stated),91.5%,4.2 nM,43.5%,21.2,–,–,–
CC(=O)N[C@H](Cc1ccccc1)C(=O)NCCCNC(=O)C(N)Cc1ccc(O)cc1 (some centres not stated),29.5%,4.4 nM,–,0.0077,47%,–,–
CC(=O)NC(Cc1ccccc1)C(=O)NC(C)(C)CNC(=O)C(N)Cc1ccc(O)cc1 (stereo in doubt),16.3%,–,47%,–,–,–,–
CC(=O)NC(Cc1ccccc1)C(=O)NCCNC(=O)C(N)Cc1ccc(O)cc1 (stereo in doubt),10%,–,49.5%,–,–,–,–
CC(=O)NC(Cc1ccccc1)C(=O)NCC(C)(C)NC(=O)C(N)Cc1ccc(O)cc1 (stereo in doubt),79.3%,1.4 nM,47%,10,–,–,–
N[C@@H](Cc1ccccc1)C(=O)NCCNC(=O)[C@@H](N)Cc1ccc(O)cc1,12%,–,–,–,–,49.5%,–
CC(=O)N[C@H](Cc1ccccc1)C(=O)NCCC(C)(C)NC(=O)C(N)Cc1ccc(O)cc1 (some centres not stated),53%,3.3 nM,–,0.22,40%,–,–
CC(=O)NC(Cc1ccccc1)C(=O)NCCCNC(=O)C(N)Cc1ccc(O)cc1 (stereo in doubt),5%,–,–,–,–,–,8%
CC(=O)N[C@H](Cc1ccccc1)C(=O)NC(C)(C)CNC(=O)C(N)Cc1ccc(O)cc1 (some centres not stated),42.5%,–,40%,0.27,–,–,–
CC(=O)N[C@H](Cc1ccccc1)C(=O)NCCNC(=O)C(N)Cc1ccc(O)cc1 (some centres not stated),89.5%,4 nM,40%,1.6,–,–,–
N[C@H](Cc1ccccc1)C(=O)NCCNC(=O)[C@@H](N)Cc1ccc(O)cc1,8%,–,49.5%,–,–,–,–
CC(=O)NC(Cc1ccccc1)C(=O)NCCC(C)(C)NC(=O)C(N)Cc1ccc(O)cc1 (stereo in doubt),50.5%,2.1 nM,–,0.052,47%,–,–
